Compounds with a hit are over-represented: about 0.99% of the library has one in this group of screens.
NPR1 activator: GC-A (human) enzyme activation; P16066; HEK293 GC-A cells, cGMP TR-FRET, EC30 ANP; 0% at EC30 ANP, 100% saturating ANP; activation, % at 10 µM; hit rate 0.14% among 370,000; AID 1671463; in the data active means activation above about 40%
FN deposition inh: fibronectin deposition inhibition; AH1F fibroblasts, Alexa488-fibronectin deposition fluorescence, overnight; inhibition, % at 12.6 µM; hit rate 0.086% among 350,000; AID 743247;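 active means mean inhibition across replicates of 30% or more, regardless of how many single replicates reach that level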
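Material: AH1F fibroblast monolayer depositing Alexa488-labelled fibronectin into matrix | Input: 10000 AH1F cells/well | Medium: DMEM plus 2% serum, read in PBS | Reagent: Alexa488-fibronectin, 24 nM final in well | Compound dosing: One dose per compound, pinned | Schedule: 1 h adhesion, overnight exposure | Measured by: Fluorescence at 485 nm excitation, 525 nm emission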
NSD2 inh: NSD2 (human) methyltransferase inhibition | O96028 | NSD2 peptide methylation, AlphaScreen, 120 min | inhibition, % at 12.5 µM | hit rate 0.54% among 310,000; in the data active means inhibition above about 50%
CaV13 FRET inh: Primary screen for inhibitors of IQ motif and Ca2+-dependent inactivation inhibitor domain binding in CACNA1D, Förster resonance energy transfer in living cells, …; HEK cells, CFP/YFP FRET ICDI-IQ, plate reader, 10 min; percent FRET-ratio fall versus neutral wells; inhibition, % at 12.3 µM; hit rate 0.098% among 340,000;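 active means mean replicate inhibition of at least 30% and at least 1% of replicates passing that level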
Casp6 inh: inhibitors of human caspase-6 | purified caspase-6, Z-VEID-R110 cleavage fluorescence | inhibition, % at 12.5 µM | hit rate 0.53% among 350,000;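 active means mean inhibition across replicates at least about 35%, with every replicate also reaching that limit, limit read from the data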
Target sequence (P55212 24-179 limits assumed): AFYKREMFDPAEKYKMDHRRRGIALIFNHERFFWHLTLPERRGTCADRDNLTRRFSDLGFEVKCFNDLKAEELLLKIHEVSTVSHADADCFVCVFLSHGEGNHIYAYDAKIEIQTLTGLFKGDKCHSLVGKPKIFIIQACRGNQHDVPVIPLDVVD
Target sequence (P55212 194-293 limits assumed): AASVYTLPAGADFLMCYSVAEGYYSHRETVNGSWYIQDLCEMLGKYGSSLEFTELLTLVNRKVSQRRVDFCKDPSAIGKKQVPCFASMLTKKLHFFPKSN
GC-B act: GC-B (human) receptor activation; P20594; HEK293-GC-B cells, CNP EC30, cGMP TR-FRET; 0% at EC30 CNP, 100% saturating CNP; activation, % at 10 µM; hit rate 0.11% among 370,000;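 active means activation at 10 µM reaching about 35% in either raw or pattern-adjusted values, limit read from the data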
Numbers stand for hits; n = inactive; x = no result given.

SMILES | NPR1 activator | FN deposition inh | NSD2 inh | CaV13 FRET inh | Casp6 inh | GC-B act
COc1ccc(-c2ccc(CCC(=O)O)o2)cc1 | n | x | n | n | n | n
CCOC(=O)/C(C#N)=C/c1c(N2CCN(c3cccc(Cl)c3)CC2)nc2c(C)cccn2c1=O | n | n | x | n | 53 | n
Cc1ccc(/C=C2\SC(=S)N(Cc3ccccc3)C2=O)o1 | n | x | n | n | x | n
COc1cc(/C=C/C=C2/CC/C(=C/C=C/c3ccc(O)c(OC)c3)C2=O)ccc1O | n | n | n | n | 52.5 | n
Brc1ccc(Cn2c(-c3cncs3)nc3ccccc32)cc1 | 53 | x | n | n | n | n
CCNC(=O)C(=O)c1c(-c2ccccc2)[nH]c2ccccc12 | n | n | n | n | n | n
COC1=C/C(=C/c2c(N)n3nc(CC(=O)N4CCCC4)sc3nc2=O)C=CC1=O | n | n | n | n | n | n
COc1ccccc1CNC(=O)C[C@@H]1C[C@H]2c3cc(NC(=O)NC4CCCC4)ccc3O[C@H]2[C@@H](CO)O1 | x | n | x | x | n | x
COC(=O)c1ccc(N2NC(=O)/C(=C/c3ccc(-c4ccc(Cl)c(C(=O)O)c4)o3)C2=O)cc1 | n | n | n | n | 58 | n
COc1ccc(S(=O)(=O)NNC(=O)Cc2csc(C)n2)cc1[N+](=O)[O-] | n | n | n | n | 56 | n
C[C@@H]1CN([C@H](C)CO)C(=O)c2cccc(N(C)C)c2O[C@H]1CN(C)Cc1ccc(-c2ccccc2)cc1 | x | x | x | x | n | x
COc1ccccc1-n1c(SCC(=O)Nc2cc(C)on2)nc2c([nH]c3ccccc32)c1=O | 71 | n | x | n | n | n
O=C(C1CCCC1)N1CC(=O)N2[C@@H](CO)[C@H](c3ccc(-c4cccnc4)cc3)[C@@H]2C1 | x | n | x | x | n | x
COc1ccc(S(=O)(=O)N2CCOCC2)cc1N=Nc1sc(N)nc1-c1ccccc1 | 55 | n | n | n | n | 45
NC(=O)C1(Nc2ccc(-c3ccc(Br)cc3)cc2)CCCC1 | 52.0 | n | n | n | n | n
CCC(CC)C(=O)OCC(=O)Nc1cccc(S(=O)(=O)N(C)c2ccccc2)c1 | n | n | n | n | x | n
CN1C(=O)c2cc(NC(=O)c3cccs3)ccc2OC[C@@H]2O[C@@H](CC(=O)NCC(F)(F)F)CC[C@@H]21 | x | n | x | x | n | x
CCc1nc2ccc(C(=O)N3CCC(C(N)=O)CC3)cc2nc1CC | x | x | n | x | x | x
O=C(Cn1cnc([N+](=O)[O-])n1)c1ccc(O)c(O)c1 | n | n | n | n | 42.6 | n
CCOC(=O)CSc1ncnc2c1sc1nc(N3CCOCC3)c3c(c12)CCCC3 | n | x | n | x | x | 36.5
C=CCSc1nnc(NC(=O)COc2ccc3ccccc3c2)s1 | n | x | x | n | n | n
COc1ccc(-c2csc(=Nc3ccccc3)n2CC(O)c2ccc([N+](=O)[O-])cc2)cc1 (stereo unspecified) | x | x | n | x | x | x
Cc1noc(C)c1S(=O)(=O)Nc1cccc2c1O[C@@H](CN(C)CC1CC1)[C@@H](C)CN([C@H](C)CO)C2=O | x | x | x | x | n | x
CO[C@@H]1CC[C@H]2CCN(C)C(=O)[C@H](C)CN(C)C(=O)c3cc(C#N)ccc3OC[C@@H]1O2 | x | n | x | x | n | x
Cc1ccc(S(=O)(=O)N(C)C[C@H]2Oc3ccc(NS(=O)(=O)c4ccccc4)cc3CC(=O)N([C@H](C)CO)C[C@H]2C)cc1 | x | x | x | x | n | x
SMILES | NPR1 activator | FN deposition inh | NSD2 inh | CaV13 FRET inh | Casp6 inh | GC-B act
O=C1c2ccccc2C(Nc2ccc3c(c2)OCO3)N1Cc1ccco1 (stereo unspecified) | 41 | n | x | n | n | n
O=C1CC(C(=O)Nc2ccc(Br)cc2)C2(CCCC2)O1 (stereo unspecified) | n | x | n | n | 39.3 | n
O=C(Nc1ccccc1)c1nc[nH]c1C(=O)Nc1ccccc1F | n | n | x | n | 49 | n
O=C(C[C@H]1C=C[C@H](NC(=O)C2CC2)[C@H](CO)O1)Nc1nccs1 | x | n | x | x | n | x
O=C1CCCC2=C1C(c1ccc(Br)cc1)c1c([nH]c(=S)[nH]c1=O)N2 (stereo unspecified) | n | x | n | n | x | n
CC(C)NC(=O)N(C)C[C@H]1Oc2ccc(NC(=O)CCN3CCOCC3)cc2C(=O)N([C@H](C)CO)C[C@@H]1C | n | 39 | x | n | n | n
O=C(CSc1ccsc1[N+](=O)[O-])Nc1cc(F)ccc1F | n | n | n | n | 36 | n
COc1ccccc1-c1cc(C(F)(F)F)nc(S(=O)(=O)CCCC(=O)NC(C)C)n1 | 73 | x | n | x | x | n
COC(=O)C[C@H]1CC[C@H]2[C@@H](COc3ccc(NC(=O)c4ccccc4OC)cc3C(=O)N2C)O1 | x | n | x | x | n | x
C[C@H]1CCCCO[C@H](CN(C)C(=O)Nc2ccc(F)cc2)[C@@H](C)CN([C@@H](C)CO)C(=O)c2cc(NC(=O)Cc3ccccc3)ccc2O1 | x | x | x | x | 43 | x
Cc1c(Cl)c(C(F)F)nn1CC(=O)NC1C(=O)N2C(C(=O)O)=C(CSc3nnnn3C)CSC12 (stereo unspecified) | n | n | n | n | 38 | n
CC1(C)Cc2c(C#N)c(NCCc3ccccc3)nc(-c3ccco3)c2CO1 | n | x | n | n | x | 48
O=C(O)CSCC(=O)N(Cc1ccccc1)c1nc(-c2ccccc2)c(-c2ccccc2)s1 | n | n | n | n | 37.4 | n
COc1cc(/C=C2/CC/C(=C/c3ccc(O)c(OC)c3)C2=O)ccc1O | n | n | x | n | n | n
COc1ccc(CNC(=O)CCS(=O)(=O)c2ccc(Br)cc2)cc1 | n | n | n | n | 57 | n
COc1ccccc1-n1c(SCC(=O)Nc2cc(C)on2)nc2c(c1=O)SCC2 | n | n | n | n | n | n
CN1C(=O)CCS(=O)(=O)C1c1ccc(Cl)c(Cl)c1 (stereo unspecified) | n | n | n | n | 57 | n
Oc1cccc(/C=N/Nc2cc(N3CCOCC3)nc(N3CCOCC3)n2)c1 | n | n | n | n | x | n
Cc1[nH]n(-c2ccccc2)c(=O)c1C(c1ccccc1C(=O)O)c1c(C)[nH]n(-c2ccccc2)c1=O | n | n | n | n | x | n
Cc1noc(C)c1NC(=O)Nc1cccc2c1O[C@H](CN(C)C(=O)Nc1cccc3ccccc13)[C@H](C)CN([C@@H](C)CO)C2=O | x | x | x | x | n | x
C[C@@H]1CN([C@@H](C)CO)C(=O)c2cc(NC(=O)C3CCCCC3)ccc2O[C@@H](C)CCCCO[C@H]1CN(C)S(=O)(=O)c1ccc(F)cc1 | x | n | x | x | n | x
CO[C@@H]1CN(C)C(=O)c2ccc(NC(=O)Cc3ccccc3)cc2OC[C@H](C)N(CC2CC2)C[C@H]1C | x | n | x | x | n | x
CC1=C(C(=O)N2CCN(c3cc(C)ccc3C)CC2)C2(CCCCC2)OC1=O | n | n | x | 47 | n | n
CN(C)Cc1cn(CC[C@H]2CC[C@@H](NC(=O)Nc3ccccc3F)[C@H](CO)O2)nn1 | x | n | x | x | n | x
O=C([C@@H]1[C@@H](CO)[C@@H]2Cn3c(cccc3=O)[C@@H]2N1Cc1cc(F)ccc1F)N1CCOCC1 | x | x | x | x | 48.8 | x

Source: PubChem BioAssay
